Measurements: ChEMBL document CHEMBL1759908, “Design, synthesis and potential 6 Hz psychomotor seizure test activity of some novel 2-(substituted)-3-{[substituted]amino}quinazolin-4(3H)-one” (Eur J Med Chem, 2011)
Activity calls are given as the source filed them.

Tests used:
[1] = Lipophilicity, log P of the compound in octanol-phosphate buffer; type: physicochemical
How it was run: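 Experimental log P was measured by octanol-phosphate buffer partition. The mixture stood 24 h at room temperature and was then equilibrated 6 h in a separating funnel. Phases were separated and membrane-filtered, and drug in the aqueous phase was quantified by UV spectroscopy.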

[2] = system: Mus musculus; experiment: Neurotoxicity in CF1 mouse assessed as minimal motor impairment at 100 mg/kg, ip after 1 min by rotarod test; type: toxicity, organism-based; set-up: dose 100 mg/kg, route intraperitoneal; conditions: in vivo
How it was run: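 Neurotoxicity was scored as minimal motor impairment on the rotarod. Male CF-1 mice (18-25 g) received 100 mg/kg i.p. as a 0.5% methylcellulose suspension. Results are given as number toxic over number tested.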

[3] = system: Mus musculus; experiment: Anticonvulsant activity in CF1 mouse assessed as protection against 32 mA-current- for 3 secs induced seizure at 100 mg/kg, ip after 0.25 hr by 6Hz psychomotor seizure test; type: functional
How it was run: (§1)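 Male CF-1 mice (18-25 g) received 100 mg/kg i.p. as a suspension in 0.5% methylcellulose. At 0.25, 0.5, 1.0, 2.0 and 4.0 h, four mice per time point were stimulated through corneal electrodes (32 mA, 3 s, 6 Hz). Mice without psychomotor seizure behaviour were counted as protected. Results are reported as number protected over number tested.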

[4] = system: Mus musculus; experiment: Anticonvulsant activity in CF1 mouse assessed as protection against 32 mA-current- for 3 secs induced seizure at 100 mg/kg, ip after 2 hrs by 6Hz psychomotor seizure test; type: functional; how it was run: as §1
[5] = system: Mus musculus; experiment: Anticonvulsant activity in CF1 mouse assessed as protection against 32 mA-current- for 3 secs induced seizure at 100 mg/kg, ip after 4 hrs by 6Hz psychomotor seizure test; type: functional, organism-based; set-up: dose 100 mg/kg; how it was run: as §1
[6] = system: Mus musculus; experiment: Anticonvulsant activity in CF1 mouse assessed as protection against 32 mA-current- for 3 secs induced seizure at 100 mg/kg, ip after 0.5 hr by 6Hz psychomotor seizure test; type: functional; how it was run: as §1
[7] = system: Mus musculus; experiment: Anticonvulsant activity in CF1 mouse assessed as protection against 32 mA-current- for 3 secs induced seizure at 100 mg/kg, ip after 1 hr by 6Hz psychomotor seizure test; type: functional; how it was run: as §1
[8] = system: Mus musculus; experiment: Anticonvulsant activity in CF1 mouse at 30 to 300 mg/kg, ip by maximal electroshock test; type: functional, organism-based
How it was run: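 Male CF-1 mice (18-25 g) were dosed i.p. at 30, 100 and 300 mg/kg (0.5% methylcellulose suspension). Maximal electroshock protection and neurotoxicity were assessed 30 min and 4 h after administration.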

[9] = system: Mus musculus; experiment: Anticonvulsant activity in CF1 mouse at 30 to 300 mg/kg, sc after 30 mins by subcutaneous metrazole seizure threshold test; type: functional, organism-based
[10] = Neuroprotective activity against N-methyl-D-aspartate induced toxicity in hippocampus slices after 4 hrs propidium iodide staining; type: functional, tissue-based
How it was run: (§2)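 Organotypic hippocampal slice cultures were exposed to NMDA or kainic acid alone, or with the investigational compound, in the presence of propidium iodide. Cell death was read as propidium iodide fluorescence intensity and compared with slices given excitotoxin alone.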

[11] = Neuroprotective activity against kainic acid induced toxicity in hippocampus slices after 4 hrs propidium iodide staining; type: functional, tissue-based; how it was run: as §2
[12] = system: Mus musculus; experiment: Anticonvulsant activity against 32 mA-current- for 3 secs induced seizure in ip dosed CF1 mouse after 0.5 hr by 6Hz psychomotor seizure test; type: functional
How it was run: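 Quantitative 6 Hz test in male CF-1 mice. The compound was suspended in 0.5% methylcellulose and given i.p. at 50, 100, 200 and 350 mg/kg, eight mice per dose. Mice were stimulated through corneal electrodes (32 mA, 3 s) at a 0.5 h time of peak effect. ED50 was derived from the number of mice protected per dose.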

[13] = Toxicity in ip dosed CF1 mouse after 0.5 hr; type: organism-based; conditions: in vivo
How it was run: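 Quantitative toxicity test in male CF-1 mice dosed i.p. (0.5% methylcellulose suspension) at 50, 100, 200 and 350 mg/kg, eight mice per dose. Motor impairment was scored at 0.5 h and TD50 derived from the number of toxic mice over the number tested.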

SMILES | logP [1] | Activity [2] | Activity [5] | Activity ([6]; route intraperitoneal) | Activity [4] | other results
O=c1c2ccccc2nc(-c2ccccc2)n1/N=C/c1ccc(Oc2ccc3c(c2)OCO3)cc1 | 6.01 | Non-toxic | inactive |  | inactive | Activity [7]: inactive; Activity [6]: inactive
O=c1c2ccccc2nc(-c2ccccc2)n1/N=C/c1ccc(Oc2ccc3ccccc3c2)cc1 | 6.53 |  |  |  |  | Activity [8]: inactive; Activity [9]: inactive
O=c1c2ccccc2nc(-c2ccccc2)n1/N=C/c1ccc(Oc2ccc([N+](=O)[O-])cc2)cc1 | 6.12 |  |  |  |  | Activity [8]: inactive; Activity [9]: inactive
Cc1nc2ccccc2c(=O)n1/N=C1/C(=O)Nc2ccccc21 | 2.23 | Non-toxic | inactive |  | inactive | Activity [3]: inactive; Activity [7]: inactive
CCCc1nc2ccccc2c(=O)n1/N=C/c1ccc(Oc2ccccc2)cc1 | 5.2 | Non-toxic | inactive |  | inactive | Activity [3]: inactive
O=c1c2ccccc2nc(-c2ccccc2)n1/N=C/c1ccc(Oc2ccc(Br)cc2)cc1 | 6.39 |  |  |  |  | 
O=c1c2ccccc2nc(-c2ccccc2)n1/N=C/c1ccc(Oc2ccc(F)cc2)cc1 | 6.21 | Non-toxic | inactive |  | inactive | Activity ([7]; route intraperitoneal): 25%
O=C1Nc2ccccc2/C1=N\n1c(-c2ccccc2)nc2ccccc2c1=O | 4.03 |  |  |  |  | Activity [8]: inactive; Activity [9]: inactive
Cc1cc(Oc2ccc(/C=N/n3c(-c4ccccc4)nc4ccccc4c3=O)cc2)ccc1Cl | 6.52 | Non-toxic | inactive | 100% |  | Activity [10]: inactive; Activity [11]: inactive; ED50 [12]: > 350 mg/kg; TD50 at 0.5 h [13]: > 350 mg/kg; Activity ([3]; route intraperitoneal): 75%; Activity ([7]; route intraperitoneal): 25%; Activity ([4]; route intraperitoneal): 25%; Activity [6]: Active
CCCc1nc2ccccc2c(=O)n1/N=C1/C(=O)Nc2ccccc21 | 3.23 | Non-toxic | inactive | 50% |  | Activity ([3]; route intraperitoneal): 75%; Activity ([7]; route intraperitoneal): 50%; Activity ([4]; route intraperitoneal): 25%
CCCc1nc2ccccc2c(=O)n1/N=C/c1ccc(Oc2ccc3c(c2)OCO3)cc1 | 4.82 |  |  |  |  | 
Cc1ccc(Oc2ccc(/C=N/n3c(-c4ccccc4)nc4ccccc4c3=O)cc2)cc1 | 6.29 |  |  |  |  | Activity [8]: inactive; Activity [9]: inactive
CCCc1nc2ccccc2c(=O)n1/N=C/c1ccc(Oc2ccc3ccccc3c2)cc1 | 6.12 | Non-toxic | inactive | 50% | inactive | Activity ([3]; route intraperitoneal): 50%; Activity ([7]; route intraperitoneal): 25%
O=c1c2ccccc2nc(-c2ccccc2)n1/N=C/c1ccc(Oc2ccccc2)cc1 | 6.13 |  |  |  |  | Activity [8]: inactive; Activity [9]: inactive

Second part, led by results:

logP [1] | SMILES | Activity [2] | Activity [5] | Activity ([6]; route intraperitoneal) | Activity [4] | other results
4.32 | Cc1ccc(Oc2ccc(/C=N/n3c(C)nc4ccccc4c3=O)cc2)cc1 | Non-toxic | inactive | 75% |  | Activity ([3]; route intraperitoneal): 50%; Activity ([4]; route intraperitoneal): 25%
5.22 | CCCc1nc2ccccc2c(=O)n1/N=C/c1ccc(Oc2ccc(F)cc2)cc1 | Non-toxic | inactive |  | inactive | Activity [7]: inactive; Activity [6]: inactive
6.38 | O=c1c2ccccc2nc(-c2ccccc2)n1/N=C/c1ccc(Oc2ccc(Cl)cc2)cc1 |  |  |  |  | Activity [8]: inactive; Activity [9]: inactive
5.88 | CCCc1nc2ccccc2c(=O)n1/N=C/c1ccc(Oc2ccc(Br)cc2)cc1 | Non-toxic | inactive | 25% | inactive | Activity ([3]; route intraperitoneal): 50%; Activity ([7]; route intraperitoneal): 50%
4.21 | Cc1nc2ccccc2c(=O)n1/N=C/c1ccc(Oc2ccc(F)cc2)cc1 | Non-toxic | inactive |  |  | Activity [3]: inactive; Activity ([7]; route intraperitoneal): 50%
5.45 | CCCc1nc2ccccc2c(=O)n1/N=C/c1ccc(Oc2ccc(C)cc2)cc1 | Non-toxic | inactive | 50% | inactive | Activity [3]: inactive; Activity [7]: inactive
4.64 | Cc1nc2ccccc2c(=O)n1/N=C/c1ccc(Oc2ccc(Br)cc2)cc1 | Non-toxic | inactive | 50% |  | Activity [3]: inactive
4.41 | Cc1cc(Oc2ccc(/C=N/n3c(C)nc4ccccc4c3=O)cc2)ccc1Cl | Non-toxic | inactive | 50% | inactive | Activity ([3]; route intraperitoneal): 50%; Activity ([7]; route intraperitoneal): 25%
4.01 | Cc1nc2ccccc2c(=O)n1/N=C/c1ccc(Oc2ccc([N+](=O)[O-])cc2)cc1 | Non-toxic | inactive |  |  | 
4.01 | Cc1nc2ccccc2c(=O)n1/N=C/c1ccc(Oc2ccccc2)cc1 | Non-toxic | inactive |  | inactive | Activity [3]: inactive; Activity [7]: inactive
5.22 | Cc1nc2ccccc2c(=O)n1/N=C/c1ccc(Oc2ccc3ccccc3c2)cc1 | Non-toxic | inactive | 50% | inactive | Activity [3]: inactive; Activity [7]: inactive
4.6 | Cc1nc2ccccc2c(=O)n1/N=C/c1ccc(Oc2ccc(Cl)cc2)cc1 |  |  |  |  | 
5.18 | CCCc1nc2ccccc2c(=O)n1/N=C/c1ccc(Oc2ccc([N+](=O)[O-])cc2)cc1 | Non-toxic | inactive |  | inactive | Activity [6]: inactive
6.02 | CCCc1nc2ccccc2c(=O)n1/N=C/c1ccc(Oc2ccc(Cl)c(C)c2)cc1 | Non-toxic | inactive |  |  | Activity ([3]; route intraperitoneal): 50%
4.01 | Cc1nc2ccccc2c(=O)n1/N=C/c1ccc(Oc2ccc3c(c2)OCO3)cc1 | Non-toxic | inactive |  | inactive | Activity [3]: inactive; Activity [7]: inactive
5.78 | CCCc1nc2ccccc2c(=O)n1/N=C/c1ccc(Oc2ccc(Cl)cc2)cc1 | Non-toxic | inactive |  | inactive | Activity ([3]; route intraperitoneal): 50%; Activity [7]: inactive; Activity [6]: inactive
